Results gathered from unrelated publications.
Protocols differ between the studies behind these lines.
MET M1250T: Hepatocyte growth factor receptor (MET, Homo sapiens, UniProt P08581, M1250T)
MET: Hepatocyte growth factor receptor (MET, Homo sapiens, UniProt P08581)

Structure (SMILES) | target | read-out | mode | technique | concentration | endpoint | result
F[C@@H]1CCN(c2nccc(-c3cnn4ncccc34)n2)C1 | MET M1250T | binding | – | – | 1 µM | remaining binding | 100%
O=C(NCCCC1CCCCC1)c1ccc(CNC(=O)c2cnn(-c3ccccc3)c2C(F)(F)F)cc1 | MET M1250T | cell-free assay | – | competition with immobilised ligand | 0.1 µM | remaining binding | 76%
Nc1ncnc2occ(-c3ccc(NC(=O)Nc4cc(C(F)(F)F)ccc4F)cc3)c12 | MET | cell-free assay | – | – | 20 µM | remaining signal | 8.8%
C[C@@H]1CCN(c2nccc(-c3cnn4ncccc34)n2)C1 | MET | binding | – | – | 1 µM | remaining binding | 84%
Cc1cc(NC(=O)c2cccc3cc(-c4cccc5[nH]nc(N)c45)ccc23)ccc1F | Hepatocyte growth factor receptor (MET, Homo sapiens, UniProt P08581, Y1230C) | enzyme activity | inhibitor | – | 0.1 µM | activity vs control | 92%
Cc1cnc(NC2CCOCC2)nc1-n1cnc(C(=O)NC(CN)c2cc(F)cc(Cl)c2)c1 (stereo not shown) | Hepatocyte growth factor receptor (MET, Homo sapiens, UniProt P08581, D1228N) | enzyme activity | inhibitor | radiometric | 1 µM | remaining activity | 97%
COCCOc1nc(-c2ccc(Cl)nc2)nc2c1CN(C(=O)c1ncn3ccccc13)CC2 | MET | cell-free assay | – | competition with immobilised ligand | 0.1 µM | remaining binding | 100%
CNC(=O)c1cc2c(Oc3ccc(NC(=O)C4(C(=O)Nc5ccc(F)cc5)CC4)cc3)ccnc2cc1OC | Hepatocyte growth factor receptor (MET, Homo sapiens, UniProt P08581, D1228H) | enzyme activity | inhibitor | radiometric | 1 µM | inhibition | 103%
Cc1ccc(NC(=O)c2ccc(C)c(C(F)(F)F)c2)cc1C#Cc1nn(C2CCC(O)CC2)c2ncnc(N)c12 (stereo not shown) | MET M1250T | cell-free assay | – | – | 10 µM | remaining signal | 136%
CC(=O)Nc1c(C(C)=O)c(=O)n(C)c2nc(-c3ccc(Cl)cc3Cl)c(-c3ccc(Cl)cc3)cc12 | MET M1250T | cell-free assay | – | competition with immobilised ligand | 1 µM | remaining binding | 100%
